In ChEMBL document CHEMBL1123510, “Investigation of the structural requirements for the kappa-selective opioid receptor antagonist, 6 beta,6 beta'-[ethylenebis(oxyethyleneimino)]bis[17-(cyclopropylmethyl)- 4,5 alpha-epoxymorphinan-3,14-diol] (TENA)” (J Med Chem, 1986) one finds IC50, Relative potency and IC50 ratio data, which are given here for three molecules.

Holding throughout (format): functional
Assay [1] is filed under the species Cavia porcellus. Nature of the assay: Inhibitory concentration of compound was measured in muscle of the guinea pig ileum. To be noted: Muscle tissue. The method, boiled down: (§1)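 Electrically stimulated longitudinal muscle of guinea pig ileum; agonist IC50 for inhibition of the twitch, with potency expressed relative to a control morphine IC50 run in the same preparation.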

The species entered for assay [2] is Cavia porcellus. Description: The agonist potency of compound was determined relative to control morphine IC50. The method, boiled down: as §1
For assay [3], the species on record is Cavia porcellus. Description: Inhibitory concentration of morphine was measured in muscle of the guinea pig ileum. To be noted: Muscle tissue. The method, boiled down: as §1
Assay [4] in a line: Ratio of IC50 of ethylketazocine (EK) in the presence of compound to IC50 of ethylketazocine in the absence of compound. The method, boiled down: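 Guinea pig ileum longitudinal muscle, electrically stimulated; the kappa agonist ethylketazocine (EK) was run with and without the test antagonist, given at 20 nM or 2 nM depending on the compound. The IC50 ratio is EK IC50 with antagonist over EK IC50 alone.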

The term IC50 denotes the midpoint of a concentration-inhibition curve. Read a low IC50 as higher potency.

Consider `NCCOCCOCCN[C@@H]1CC[C@@]2(O)C3Cc4ccc(O)c5c4C2(CCN3CC2CC2)[C@H]1O5` (some centres not stated), for which the results for the IC50 in the assay listed under Cavia porcellus [1] and in the assay listed under Cavia porcellus [3] were 21.1 nM and 123 nM, respectively. This molecule also registered a Relative potency in the assay listed under Cavia porcellus [2] of 5.8. Moreover, the IC50 ratio in assay [4] was 1.1.

With `N=C(N)NCCOCCOCCN[C@@H]1CC[C@@]2(O)C3Cc4ccc(O)c5c4C2(CCN3CC2CC2)[C@H]1O5.O=S(=O)(O)O` (some centres not stated), the values for the IC50 in the assay filed under Cavia porcellus [1] and in the assay listed under Cavia porcellus [3] were 11.4 nM and 104 nM, respectively. Moreover, in the assay filed under Cavia porcellus [2], the Relative potency worked out at 9.1. Also, the IC50 ratio in assay [4] is 1.

Take `Oc1ccc2c3c1O[C@H]1[C@H](NCCOCCOCCNCc4ccccc4)CC[C@@]4(O)C(C2)N(CC2CC2)CCC314` (some centres not stated): the IC50 in the assay listed under Cavia porcellus [1] is 206 nM; in the assay listed under Cavia porcellus [3], 107 nM. In addition, in the assay listed under Cavia porcellus [2], the Relative potency was determined as 5.2. Besides, the IC50 ratio in assay [4] turned out to be 3.1.
